Activity calls are given as the source filed them. No cut-off for these calls is given here.

The subject of experiment [1] is NCI-H929. Nature of the experiment: Downregulation of CDK1 protein expression in human NCI-H929 cells incubated at 0.3 to 3 micromol/L for 48 hrs by Western blot analysis. Type of experiment: functional, cell-based. To be noted: dose 0.3-3 µmol/L. The method, boiled down: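 MM.1S and H929 cells given TAS-117 at the indicated doses for 48 h. Protein levels assessed by immunoblot.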
On the technique in general: Immunoblotting shows a protein as a band on a membrane.

For experiment [2], the system named is NCI-H929. Nature of the experiment: Synergistic activity against human NCI-H929 cells assessed as combination index preincubated in presence of 2.5 uM GSK126 […] at 0.125 uM incubated for 48 hrs by […]. Type of experiment: functional. The method, boiled down:
(§1)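 Cells were exposed to the EZH2/EZH1 inhibitor (UNC1999 or GSK126) for 72 h in total, with the Akt inhibitor added for the last 48 h. Viability was read by MTS assay relative to untreated control cells, in triplicate. The combination index for each dose pair came from isobologram analysis.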

Experiment [3] has as its system MM1.S. The experiment is described as follows: Induction of apoptosis in human MM1.S cells assessed as late apoptotic cells at 2 micromol/L incubated for 12 hrs by annexin V/PI staining based flow cytometry (reference value: 3.6%). Type of experiment: functional. The note with it: dose 2 µmol/L, at 2 µM. For orientation: Flow cytometry measures light scatter and fluorescence of single cells or particles in a stream.

Experiment [4] concerns OPM-2. The experiment is described as follows: Synergistic activity against human OPM-2 cells assessed as combination index preincubated in presence of 2.5 uM GSK126 for 72 hrs followed by compound addition at 5 uM incubated for 48 hrs by MTT assay. Type of experiment: functional. (Formazan colour is commonly taken as a measure of viable cells.)
Experiment [5] concerns OPM-2. Nature of the experiment: Synergistic activity against human OPM-2 cells assessed as combination index preincubated in presence of 1.25 uM UNC1999 for 72 hrs followed by compound addition at 2.5 uM incubated for 48 hrs by MTT assay. It is filed as functional.
Experiment [6] has as its system NCI-H929. Nature of the experiment: Upregulation of FOXO3 […] expression in human NCI-H929 cells assessed as enhanced nuclear accumulation at 1 micromol/L after 24 hrs by immunofluorescence staining. To be noted: dose 1.0 µmol/L. It is filed as functional, cell-based.
Experiment [7] deals with MM1.S. The experiment is described as follows: Synergistic activity against human MM.1S cells assessed as combination index […] at 0.125 uM incubated for 48 hrs MTT assay. Type of experiment: functional. The method, boiled down:
as §1

Experiment [8] deals with MM1.S. The experiment is described as follows: Upregulation of EZH1 protein expression in human MM1.S cells at 0.03 to 3 micromol/L after 48 hrs by Western blot analysis. It is filed as functional, cell-based. To be noted: dose 0.03-3 µmol/L. Summed up: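 MM.1S and H929 cells were treated with graded TAS-117 for 48 h. EZH1 was detected by immunoblot and quantified relative to the GAPDH loading control.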

Experiment [9] deals with MM1.S. The experiment is described as follows: Synergistic activity against human MM.1S cells assessed as combination index […] in presence of 1.25 uM UNC1999 […] at 0.25 uM incubated for 48 hrs by MTT assay. Type of experiment: functional. The method, boiled down: as §1
Experiment [10] deals with NCI-H929. Nature of the experiment: Induction of apoptosis in human NCI-H929 cells assessed as early apoptotic cells at 5 micromol/L incubated for 48 hrs by annexin V/PI staining based flow cytometry (reference value: 0.37%). It is filed as functional. To be noted: dose 5 µmol/L, at 5 µM.

`C[C@]1(O)C[C@@](N)(c2ccc(-c3nc4n(c3-c3ccccc3)COc3ccncc3-4)cc2)C1` [PIFUSERTIB]: the outcome with NCI-H929 [1], in the experiment with NCI-H929 [6] and with MM1.S [8] was Active. For the same molecule, the CI with NCI-H929 [2] is 4.094; with OPM-2 [4] it was 6.9; in the experiment on OPM-2 [5], 1.51; in the experiment on MM1.S [7], 0.253; in the experiment on MM1.S [9] it was 0.251. In addition, the Activity is 4.57% in the experiment on MM1.S [3] and 9.69% with NCI-H929 [10].

(Values after ChEMBL document CHEMBL5647697, “Akt inhibition synergizes with polycomb repressive complex 2 inhibition in the treatment of multiple myeloma” (2019).)
